Activity calls are given as the source filed them. The rule behind the calls is not given here.
Assays:
[1] = system: MOLT-4; experiment: Cytotoxicity against human MOLT4 cells after 72 hrs by MTT assay; format: functional, cell-based; details: MOLT-4, 72 h
Summary of the method: (§1)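 Cells seeded on day 0 at 1 × 10^4 to 3 × 10^4 cells/mL (adherent lines in DMEM, MOLT-4 in suspension in RPMI, 10% FBS, 37 °C, 5% CO2); 10-fold dilutions 10−8–10−4 M for 72 h; MTT, OD 570 nm; percentage growth versus time-zero and control; IC50 by linear regression; quadruplicate, at least two experiments.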

[2] = system: HCT-116; experiment: Cytotoxicity against human HCT116 cells after 72 hrs by MTT assay; format: functional, cell-based; details: HCT-116, 72 h; summary of the method: as §1
[3] = system: SW-620; experiment: Cytotoxicity against human SW620 cells after 72 hrs by MTT assay; format: functional, cell-based; details: SW-620, 72 h; summary of the method: as §1
[4] = system: MCF7; experiment: Cytotoxicity against human MCF7 cells after 72 hrs by MTT assay; format: functional, cell-based; details: MCF7, 72 h; summary of the method: as §1
[5] = system: NCI-H460; experiment: Cytotoxicity against human H460 cells after 72 hrs by MTT assay; format: functional, cell-based; details: NCI-H460, 72 h; summary of the method: as §1
[6] = system: Nucleic Acid; experiment: Binding affinity to radiolabeled Pvu2 DNA after 15 mins by Dnase1 footprinting assay; format: nucleic-acid assay
Summary of the method: (§2)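 265 bp EcoRI/PvuII pBluescript fragment, 3′-end labeled with α-[32P]dATP by Klenow. Compounds at increasing concentrations pre-equilibrated with DNA 15 min at 37 °C, then DNase I (final 0.002 unit/mL) in 20 mM NaCl, 2 mM MgCl2, 2 mM MnCl2, pH 7.3, 4 min digestion; products resolved on denaturing 8% polyacrylamide/8 M urea gel, G-track for base positions.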

[7] = molecular target: DNA topoisomerase 2-alpha (Homo sapiens) (UniProt P11388); experiment: Inhibition of human topoisomerase 2-mediated DNA cleavage at 50 uM incubated for 45 mins followed by enzyme addition measured after 30 mins by agarose gel electrophoresis
Summary of the method: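 Compounds (50 μM) incubated with 350 ng supercoiled pUC19 before topoisomerase II addition; gel quantified for percentage poisoning normalized to etoposide at the same concentration.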

[8] = system: HCT-116; experiment: Induction of cell cycle arrest in human HCT116 cells assessed as accumulation at G1 phase at 1 to 5 uM by propidium iodide based flow cytometry; format: functional; details: TDE = time-dependent effect
Summary of the method: (§3)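 HCT116 cells (2 × 10^5 per well) treated after 24 h with 1 or 5 μM for 24 and 48 h; floating and attached cells pooled, fixed in 70% ethanol, stained with 50 μg/mL propidium iodide plus RNase A; 20 000 events by flow cytometry; phase percentages from DNA histograms; duplicate, repeated at least twice.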

[9] = system: HCT-116; experiment: Induction of cell cycle arrest in human HCT116 cells assessed as accumulation at G2/M phase at 1 to 5 uM by propidium iodide based flow cytometry; format: functional; details: TDE = time-dependent effect; summary of the method: as §3
[10] = system: HCT-116; experiment: Induction of cell cycle arrest in human HCT116 cells assessed as accumulation at G1 phase after 24 to 48 hrs by propidium iodide based flow cytometry; format: functional; summary of the method: as §3
[11] = system: HCT-116; experiment: Induction of cell cycle arrest in human HCT116 cells assessed as accumulation at G2/M phase after 24 to 48 hrs by propidium iodide based flow cytometry; format: functional; summary of the method: as §3
[12] = system: Nucleic Acid; experiment: Binding affinity to AT rich site of Pvu2 DNA by densitometric analysis; format: nucleic-acid assay; summary of the method: as §2
[13] = system: Nucleic Acid; experiment: Binding affinity to calf thymus DNA assessed as change in melting temperature at drug/base pair ratio of 0.25 by UV-visible spectrophotometric analysis; format: nucleic-acid assay; details: Bos taurus
Summary of the method: (§4)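 Melting: 20 μM CT-DNA or poly(dAdT)2 alone or with compound (drug/base pair ratio 0.01−0.5) in BPE buffer (6 mM Na2HPO4, 2 mM NaH2PO4, 1 mM EDTA, pH 7.1); A260 read each minute from 20 to 100 °C at 1 °C/min; Tm from midpoint of hyperchromic transition (first-derivative plots); ΔTm = Tm[drug+DNA] − Tm[DNA alone].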

[14] = system: Nucleic Acid; experiment: Binding affinity to calf thymus DNA assessed as change in melting temperature at drug/base pair ratio of 0.5 by UV-visible spectrophotometric analysis; format: nucleic-acid assay; details: Bos taurus; summary of the method: as §4
[15] = molecular target: T1, DNA topoisomerase 1 (Homo sapiens) (UniProt P11387); experiment: Inhibition of human topoisomerase 1-mediated supercoiled pUC19 plasmid DNA relaxation at 0.5 to 2 uM incubated for 45 mins followed by enzyme addition measured after 30 mins by agarose gel electrophoresis
T1 sequence (whole entry): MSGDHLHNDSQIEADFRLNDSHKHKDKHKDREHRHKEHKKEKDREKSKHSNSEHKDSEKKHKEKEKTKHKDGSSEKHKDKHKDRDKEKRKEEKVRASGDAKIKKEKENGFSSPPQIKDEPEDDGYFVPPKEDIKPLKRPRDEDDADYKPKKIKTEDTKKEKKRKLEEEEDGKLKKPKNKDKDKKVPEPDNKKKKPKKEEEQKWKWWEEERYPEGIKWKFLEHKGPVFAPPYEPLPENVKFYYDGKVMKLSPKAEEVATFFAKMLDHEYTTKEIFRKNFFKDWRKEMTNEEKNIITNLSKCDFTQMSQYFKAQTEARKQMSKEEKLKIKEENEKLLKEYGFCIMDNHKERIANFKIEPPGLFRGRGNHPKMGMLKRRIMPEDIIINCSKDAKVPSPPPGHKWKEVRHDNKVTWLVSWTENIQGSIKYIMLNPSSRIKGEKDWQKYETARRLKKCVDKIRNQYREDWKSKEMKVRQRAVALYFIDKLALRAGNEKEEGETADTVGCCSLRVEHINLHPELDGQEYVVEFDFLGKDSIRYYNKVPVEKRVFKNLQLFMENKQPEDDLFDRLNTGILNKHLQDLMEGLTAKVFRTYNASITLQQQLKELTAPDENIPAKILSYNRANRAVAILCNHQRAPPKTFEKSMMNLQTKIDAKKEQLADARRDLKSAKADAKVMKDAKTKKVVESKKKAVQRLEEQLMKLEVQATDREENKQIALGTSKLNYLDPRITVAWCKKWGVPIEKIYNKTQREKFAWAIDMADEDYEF
Summary of the method: (§5)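 Graded compound concentrations preincubated with supercoiled pUC19, then 4 units human topoisomerase I, 37 °C for 45 min in relaxation buffer; stopped with 0.25% SDS and 250 μg/mL proteinase K, 30 min at 50 °C; 1% agarose gel without ethidium bromide, 2 h at 120 V in TBE, then stained with ethidium bromide.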

[16] = system: Nucleic Acid; experiment: Binding affinity to calf thymus DNA assessed as DNA intercalation at 50 uM by circular dichroism spectra analysis; format: nucleic-acid assay; details: Bos taurus
Summary of the method: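 CD: 50 μM compound with 200 μM CT-DNA in BPE buffer, alone or plus 10 or 100 mM NaCl; spectra 480–230 nm, 10 mm quartz cell, 20 °C; compound without DNA as control for intrinsic CD.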

[17] = molecular target: T1, DNA topoisomerase 1 (Homo sapiens); experiment: Inhibition of human topoisomerase 1-mediated supercoiled pUC19 plasmid DNA relaxation at 10 uM incubated for 45 mins followed by enzyme addition measured after 30 mins by agarose gel electrophoresis; summary of the method: as §5
[18] = system: HCT-116; experiment: Induction of cell cycle arrest in human HCT116 cells assessed as accumulation at G1 phase at 5 uM after 24 to 48 hrs by propidium iodide based flow cytometry; format: functional; summary of the method: as §3
[19] = molecular target: T1, DNA topoisomerase 1 (Homo sapiens); experiment: Inhibition of human topoisomerase 1-mediated supercoiled pUC19 plasmid DNA relaxation at 50 uM incubated for 45 mins followed by enzyme addition measured after 30 mins by agarose gel electrophoresis; summary of the method: as §5
[20] = molecular target: T1, DNA topoisomerase 1 (Homo sapiens); experiment: Inhibition of human topoisomerase 1-mediated DNA cleavage at 10 uM incubated for 45 mins followed by enzyme addition measured after 30 mins by agarose gel electrophoresis
Summary of the method: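 Topo I cleavage run like the relaxation assay (pUC19, 4 units human topoisomerase I, 37 °C, 45 min; SDS/proteinase K stop), but samples run on 1% agarose gel containing ethidium bromide; camptothecin 20 μM as poisoning control.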

Chain of DNA topoisomerase 2-alpha (Homo sapiens) (P11388 whole entry): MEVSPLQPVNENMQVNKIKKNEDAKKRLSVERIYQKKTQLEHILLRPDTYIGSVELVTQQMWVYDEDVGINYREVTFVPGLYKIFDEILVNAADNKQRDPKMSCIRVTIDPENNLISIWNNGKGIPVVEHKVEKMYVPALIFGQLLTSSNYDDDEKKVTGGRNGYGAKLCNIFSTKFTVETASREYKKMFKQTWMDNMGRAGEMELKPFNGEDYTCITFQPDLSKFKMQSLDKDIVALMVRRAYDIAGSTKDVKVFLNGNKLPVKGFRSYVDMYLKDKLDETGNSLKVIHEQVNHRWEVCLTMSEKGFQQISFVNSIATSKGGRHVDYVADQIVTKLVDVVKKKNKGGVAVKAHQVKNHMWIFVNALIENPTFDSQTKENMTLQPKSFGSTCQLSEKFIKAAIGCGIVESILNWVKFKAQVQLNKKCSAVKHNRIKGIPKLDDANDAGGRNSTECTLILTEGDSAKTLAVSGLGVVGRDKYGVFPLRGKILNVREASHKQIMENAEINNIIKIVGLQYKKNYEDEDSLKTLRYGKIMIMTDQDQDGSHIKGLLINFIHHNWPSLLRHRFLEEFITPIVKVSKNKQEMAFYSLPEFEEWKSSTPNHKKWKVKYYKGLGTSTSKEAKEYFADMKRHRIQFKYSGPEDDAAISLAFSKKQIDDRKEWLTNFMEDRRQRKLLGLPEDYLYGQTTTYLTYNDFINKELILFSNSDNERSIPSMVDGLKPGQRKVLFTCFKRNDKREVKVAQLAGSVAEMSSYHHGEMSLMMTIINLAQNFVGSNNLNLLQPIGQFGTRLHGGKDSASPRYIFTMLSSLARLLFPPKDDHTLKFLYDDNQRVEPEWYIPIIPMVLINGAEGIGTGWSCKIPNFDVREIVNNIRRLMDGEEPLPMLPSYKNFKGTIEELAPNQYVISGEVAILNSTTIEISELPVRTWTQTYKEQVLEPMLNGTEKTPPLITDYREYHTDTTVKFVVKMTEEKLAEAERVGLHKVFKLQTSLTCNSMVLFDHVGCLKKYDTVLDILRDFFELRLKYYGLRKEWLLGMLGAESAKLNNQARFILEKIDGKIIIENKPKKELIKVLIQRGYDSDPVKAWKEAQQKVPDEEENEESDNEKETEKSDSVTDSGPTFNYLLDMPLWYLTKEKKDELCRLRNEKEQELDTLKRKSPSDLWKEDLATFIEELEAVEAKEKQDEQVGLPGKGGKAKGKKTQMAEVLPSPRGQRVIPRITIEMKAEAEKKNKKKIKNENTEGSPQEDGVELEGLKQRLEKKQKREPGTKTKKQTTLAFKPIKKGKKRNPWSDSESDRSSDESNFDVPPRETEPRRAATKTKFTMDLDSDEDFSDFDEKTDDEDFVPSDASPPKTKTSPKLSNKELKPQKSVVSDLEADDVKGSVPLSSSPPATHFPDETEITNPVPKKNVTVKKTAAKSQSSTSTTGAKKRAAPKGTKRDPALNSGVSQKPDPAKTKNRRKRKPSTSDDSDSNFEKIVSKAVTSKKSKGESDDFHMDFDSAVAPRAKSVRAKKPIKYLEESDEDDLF

Row | Activity [6] | inhibition [7] | Activity [12] | ΔTm [13] | ΔTm [14] | inhibition [15] | Activity [16] | inhibition [17] | inhibition [19] | inhibition [20] | Compound | IC50 [1] | IC50 [2] | IC50 [3] | IC50 [4] | IC50 [5] | Activity [8] | Activity [9] | Activity [10] | Activity [11] | Activity [18]
1 | Active | inactive | inactive | 10.7 °C | 15.6 °C | Active |  |  |  |  | Cn1c(=O)c2sc3ccccc3c2c2cc(C3=NCCN3)ccc21 | 400 nM | 400 nM | 200 nM | 1300 nM | 600 nM | tde | tde | Dose-dependent effect | Dose-dependent effect | 
2 | Active | Active | inactive | 5 °C | 6.8 °C |  | inactive | Active |  |  | O=C(Nc1ccc(C2=NCCN2)cc1)c1sc2ccccc2c1Cl | 2100 nM | 1800 nM | 1200 nM | 1600 nM | 1000 nM | tde | tde | Dose-dependent effect | Dose-dependent effect | Active
3 | Active | Active | inactive | 3 °C | 3.8 °C |  | inactive |  | Active |  | O=C(Nc1ccccc1)c1sc2cc(C3=NCCN3)ccc2c1Cl | 2000 nM | 2800 nM | 1300 nM | 2000 nM | 1400 nM |  |  |  |  | 
4 | Active | Active | inactive | 11 °C | 14.6 °C | Active |  |  |  | Active | O=c1[nH]c2ccccc2c2c1sc1cc(C3=NCCN3)ccc12 | 800 nM | 1300 nM | 1200 nM | 1500 nM | 1200 nM |  |  |  |  | 

— ChEMBL document CHEMBL2069278, “Novel substituted benzothiophene and thienothiophene carboxanilides and quinolones: synthesis, photochemical synthesis, DNA-binding properties, antitumor evaluation and 3D-derived QSAR analysis” (J Med Chem, 2012)
